An excerpt weighted towards active compounds, which were near 2.2% of everything screened.
PDI turbidity: inhibitors of human PDI, primary screen, biochemical, turbidity, single point, plate reader; Protein disulfide-isomerase (Homo sapiens), P07237; PDI insulin aggregation turbidity, A650, 90 min; inhibition, % at 10 µM; 0.052% of 350,000 active; AID 588391, 2011;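 active means mean inhibition across replicates of 30% or more, whatever share of single replicates reach that level; inconclusive means mean inhibition below 30% while every single replicate reaches 30%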
Target sequence (P07237 whole entry, looked up): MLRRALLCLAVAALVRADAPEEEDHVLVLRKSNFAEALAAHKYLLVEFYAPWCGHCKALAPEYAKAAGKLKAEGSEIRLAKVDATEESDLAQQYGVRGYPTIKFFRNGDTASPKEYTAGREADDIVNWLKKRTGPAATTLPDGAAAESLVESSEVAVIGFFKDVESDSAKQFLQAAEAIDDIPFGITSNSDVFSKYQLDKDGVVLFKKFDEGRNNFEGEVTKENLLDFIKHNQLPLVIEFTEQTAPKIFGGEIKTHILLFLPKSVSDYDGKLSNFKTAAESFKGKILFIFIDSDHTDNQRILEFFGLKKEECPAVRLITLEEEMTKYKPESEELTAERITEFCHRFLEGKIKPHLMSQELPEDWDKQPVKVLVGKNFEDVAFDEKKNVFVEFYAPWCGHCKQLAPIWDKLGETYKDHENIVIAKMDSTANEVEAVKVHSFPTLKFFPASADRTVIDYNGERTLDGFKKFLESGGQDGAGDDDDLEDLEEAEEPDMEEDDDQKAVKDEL
Env fusion inh: inhibitors of HIV-1 Env-driven cell-cell fusion, primary screen, HeLa-JRFL effector, CEM21 target cells, luciferase; inhibition, % at 12.3 µM; 1.1% of 360,000 active;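 active means mean replicate inhibition score of at least 50 and every replicate individually at or above 50; inconclusive means only one of the two criteria met; inactive means mean below 50 and not all replicates reaching 50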;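 further: 0% = plate neutral controls and 100% = maraviroc near 300 nM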
FN deposition inh: inhibitors of fibronectin matrix deposition, primary screen, AH1F cells, Alexa488-fibronectin fluorescence, plate reader | AH1F fibroblasts, overnight | inhibition, % at 12.6 µM | 0.086% of 350,000 active;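 active means mean inhibition across replicates of 30% or more, regardless of how many single replicates reach that level; inconclusive means mean under 30% yet at least half of replicates reach 30%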;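 further: positive control wells lacked labelled fibronectin entirely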
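Assay system: AH1F fibroblast monolayer, labelled fibronectin deposition. Amount: 10000 cells per well. Also added: labelled fibronectin 24 nM. Compound: single-point pinned compound. Incubation: cell attachment 1 h, compound and FN exposure overnight. Detection: fluorescence after three HBSS washes, excitation 485 nm, emission 525 nm. Read-out: inhibition of fibronectin deposition signal.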
PvdQ acylase: P. aeruginosa PvdQ acylase inhibitors, primary screen, biochemical, fluorescence, plate reader and imaging, single point; purified PvdQ acylase; PvdQ acylase [Pseudomonas aeruginosa LESB58]; 0.063% of 340,000 active; inhibition, % at 10 µM; AID 488965, 2010; in the data active means inhibition above about 30%, passing the limit was not always enough; inconclusive means no clear call, values can overlap the other calls;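 further: 0% = vehicle neutral wells and 100% = reference inhibitor wells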
rRNA inh HTS: reduced GFP signal of wild-type E. coli, primary screen, bacterial rRNA inhibitor project, GFP/RFP fluorescence, OD600, single point; E. coli WT GFP vs humanized-ribosome RFP mutants, 24 h; hits give low values; DMSO median 0, no signal -100; GFP signal change (wild-type ribosome), % (concentration not given with the values); 1.6% of 350,000 active;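 active means significant combined selectivity score with lowered wild-type GFP, culture density cut under 30%, mutant RFP and density less affected; inactive means any of these conditions unmet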
ERp5 block: inhibitors of ERp5-driven insulin aggregation, primary screen, biochemical, turbidity, absorbance 650 nm, single point; Protein disulfide-isomerase A6 (Homo sapiens), Q15084; 90 min; inhibition, % at 9.99 µM; 0.05% of 350,000 active;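 active means mean replicate inhibition above about 25%, with every replicate also reaching it, limit read from the data, passing the limit was not always enough; inconclusive means only one of those two criteria met; inactive means neither criterion met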
Numbers without * were called inactive; ? = inconclusive; / = not tested or not shown; ! = not active in a repeat; [ ] = another dose, or the depositor's remark.

SMILES	PDI turbidity	Env fusion inh	FN deposition inh	PvdQ acylase	rRNA inh HTS	ERp5 block
CC1CCc2sc3ncn4nc(C(=O)NCc5ccco5)nc4c3c2C1 (configuration not stated)	-2.4	-35.5	-1.6	-5.8	/	/
CC(C)CCN(C(=O)Nc1ccc(Cl)cc1)C1CCN(C(C)C)CC1	4.0	-13.4	-6.1	2.1	-34.6*	-1.7
C[C@@H]1CN([C@@H](C)CO)C(=O)c2cc(NC(=O)Cn3cnnn3)ccc2O[C@@H]1CN(C)C(=O)NC1CCCCC1	/	/	2.6	/	5.2	-5.3
COCCNC(=S)N1CCN(c2nc3ccccc3s2)CC1	-1.4	10.6	-20.5	-5.0	-26.3*	-3.8
O=C(N[C@H]1CC[C@@H](CCn2cc(C3(O)CCCC3)nn2)O[C@H]1CO)C1CCOCC1	/	-0.3[16.7 µM]	-7.7	/	3.8	0.4
Cc1noc(C)c1S(=O)(=O)Nc1cccc2c1O[C@H](CN(C)C)[C@H](C)CN([C@H](C)CO)C2=O	/	/	2.4	/	4.6	-0.1
COc1cc(C2NCC(c3ccc(Cl)cc3Cl)c3c2[nH]c2ccccc32)cc(OC)c1OC (configuration not stated)	11.7	/	1.1	-12.8	0.4	14.4
C[C@H]1CN([C@@H](C)CO)C(=O)c2cc(NC(=O)Nc3ccc4c(c3)OCO4)ccc2O[C@H]1CN(C)S(=O)(=O)c1ccc(Cl)cc1	/	64.9*[16.7 µM]	-1.3	/	-2.2	4.5
c1ccc(C(c2ccccc2)c2nc(-c3cccnc3)no2)cc1	2.5	3.8	/	-4.3	-39.5*	2.7
CCC(=O)N(C)C[C@@H]1Oc2cc(C3=CCCCC3)ccc2S(=O)(=O)N([C@H](C)CO)C[C@@H]1C	/	18.4[16.7 µM]	/	/	-8.1	/
C[C@H]1CN(C)C(=O)c2cccc(N(S(C)(=O)=O)S(C)(=O)=O)c2O[C@H]1CN(C)C(=O)OC(C)(C)C	/	/	-14.1	/	-1.3	/
O=S(=O)(N[C@H]1CC[C@H](CCn2cc(C3(O)CCCC3)nn2)O[C@@H]1CO)c1ccc(F)cc1	/	-28.3[16.7 µM]	/	/	-6.2	0.8
C=CCn1c(SCC(=O)c2cccs2)nc2sc(CC)cc2c1=O	0.6	88.3*	10.7	-0.2	/	/
Nc1nc(F)nc2c1ncn2[C@@H]1O[C@H](CO)[C@@H](O)[C@@H]1O	-4.0	62.4*	/	-0.5	/	-2.0
COc1ccc(-c2csc(N(CC3CCCO3)C(=O)c3ccccc3)n2)cc1 (configuration not stated)	-13.5	22.7	/	3.4	9.3	-1.0
S=c1[nH]nc(COc2ccccc2)n1/N=C/c1cccc(Cl)c1Cl	-1.9	-0.5	5.3	-14.0	2.2	-2.2
COc1cccc(CNc2ccc([N+](=O)[O-])cc2Cl)c1O	-1.5	-24.0	9.9	-3.9	-49.8*	-3.7
COc1ccc(C(=O)NNC(=O)c2ccc3ccccc3c2O)cc1	-9.6	2.7	5.3	-5.0	-23.8*	0.0
COc1ccc(-c2cnc3c(c2)C(=O)N([C@H](C)CO)C[C@H](C)[C@H](CN(C)Cc2cccc(C)c2)O3)cc1	/	/	7.1	/	-0.6	/
C(#Cc1ccccc1)C[N+]1(CC#Cc2ccccc2)CCCC1	12.8	15.3	4.1	-2.1	-44.5*	-0.3
CCCOc1ccc(C(=O)NNC(=S)NC(=O)CC)cc1	7.0	60.0*	/	-7.2	/	/
COc1cccc(CC(=O)Nc2nc(-c3cc(OC)ccc3OC)cs2)c1	3.1	-0.6	8.3	-8.6	-23.5*	7.6
COc1ccc2[nH]c(=O)c(CN(Cc3ccco3)Cc3nnnn3Cc3ccccc3)cc2c1	-1.1	/	/	-5.3	/	/
CN1C(=O)c2cc(NC(=O)C3CC3)ccc2OC[C@@H]2O[C@@H](CC(=O)NCc3ccccc3F)CC[C@@H]21	/	/	4.4	/	-1.3	2.5
C[C@@H]1CN([C@@H](C)CO)S(=O)(=O)c2ccc(C3=CCCC3)cc2O[C@H]1CN(C)C(=O)C1CC1	/	-4.6[16.7 µM]	-8.8	/	-3.3	/
CC1Cc2ccccc2N1C(=S)NC(=O)c1ccco1 (configuration not stated)	6.8	?	-2.5	-3.6	-27.4*	0.3

Bioassay records deposited in PubChem by Broad Institute.
